Active and inactive are the calls of the source. The rule behind the calls is not given here.
Legend:
Salmonella typhimurium [1] = assay: Bactericidal activity against Salmonella enterica Typhimurium 14028 infected in RAW 264.7 cells assessed as decrease in bacterial growth yield at 100 nM after 16 hrs postinfection by flow cytometry in presence of 10 ug/ml of intracellular replication inhibitor tetracycline; assay type: functional, organism-based; conditions: Salmonella enterica subsp. enterica serovar Typhimurium
RAW264.7 [2] = assay: Induction of apoptosis in mouse RAW264.7 cells assessed as late apoptotic cells at 100 nM after 16 hrs using annexin V-propidium iodide staining by flow cytometry; assay type: cell-based; conditions: raw264.7, 16 h, 0.1 µM
Method in brief: (§1)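 RAW264.7 cells cultured with compound for 16 h, DMSO as control. Cells stained with annexin V-FITC plus propidium iodide and analysed by flow cytometry. Populations given as percentages of all cells counted, with standard deviations.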

RAW264.7 [3] = assay: Induction of apoptosis in mouse RAW264.7 cells assessed as early apoptotic cells at 100 nM after 16 hrs using annexin V-propidium iodide staining by flow cytometry; assay type: cell-based; conditions: raw264.7, 16 h, 0.1 µM; method in brief: as §1
RAW264.7 [4] = assay: Induction of apoptosis in mouse RAW264.7 cells assessed as necrotic cells at 100 nM after 16 hrs using annexin V-propidium iodide staining by flow cytometry; assay type: cell-based; conditions: raw264.7, 16 h, 0.1 µM; method in brief: as §1
Salmonella typhimurium [5] = assay: Antimicrobial activity against Salmonella enterica Typhimurium 14028 infected in RAW 264.7 cells assessed as inhibition of bacterial replication at 100 nM treated 30 mins before infection measured after 2 to 16 hrs postinfection by flow cytometry; assay type: functional, organism-based; conditions: Salmonella enterica subsp. enterica serovar Typhimurium
RAW264.7 [6] = assay: Cytotoxicity against mouse RAW264.7 cells assessed as change vacuolar pH at 200 uM using acridine orange stain by fluorescent microscope; assay type: cell-based; conditions: raw264.7, 200 µM
Method in brief: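 RAW264.7 cells treated with compound, then stained with acridine orange, whose fluorescence shifts upon protonation. Intravacuolar orange staining scored by fluorescence microscopy as acidified vacuoles.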

RAW264.7 [7] = assay: Cytotoxicity against mouse RAW264.7 cells at 100 nM by LDH release assay; assay type: cell-based; conditions: raw264.7, 0.1 µM
Method in brief: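 RAW264.7 cells cultured with compound for 16 h. LDH released into the culture medium measured chromogenically with a cytotoxicity detection kit. Triplicates, repeated at least twice; paired t test.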

Salmonella typhimurium [8] = assay: Antimicrobial activity against Salmonella enterica Typhimurium 14028 infected in RAW 264.7 cells assessed as […] nitric oxide production in infected cells at 100 nM; assay type: functional, organism-based; conditions: Salmonella enterica subsp. enterica serovar Typhimurium
Method in brief: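 Nonactivated RAW264.7 cells infected with opsonized (10% preimmune BALB/c serum, 30 min, 37°C) noninvasive-grown S. Typhimurium 14028 at MOI 10; cells pretreated 30 min before infection, then fresh medium. 1 h infection, 45 min gentamicin 50 μg/ml, then 10 μg/ml maintenance. NO measured as nitrite in medium by Griess reagent, OD 525 nm against sodium nitrite standards.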

Salmonella typhimurium [9] = assay: bacteriostatic activity against Salmonella enterica Typhimurium 14028 infected in RAW 264.7 cells assessed as decrease intracellular bacteria at 200 uM after 16 hrs postinfection by GFP-based fluorescent reduction assay; assay type: functional, organism-based; conditions: Salmonella enterica subsp. enterica serovar Typhimurium
Salmonella typhimurium [10] = assay: Antimicrobial activity against Salmonella enterica Typhimurium 14028 infected in RAW 264.7 cells assessed as decrease in IL-6 secretion from infected cells at 200 uM after 16 hrs postinfection by ELISA relative to untreated control; assay type: functional, organism-based; conditions: Salmonella enterica subsp. enterica serovar Typhimurium
Salmonella typhimurium [11] = assay: Antimicrobial activity against Salmonella enterica Typhimurium 14028 infected in RAW 264.7 cells assessed as growth inhibition at 200 uM treated 6 hr postinfection measured after 16 hrs of postinfection by flow cytometry; assay type: functional, organism-based; conditions: Salmonella enterica subsp. enterica serovar Typhimurium
RAW264.7 [12] = assay: Cytotoxicity against mouse RAW264.7 cells at 200 uM by LDH release assay; assay type: cell-based; conditions: raw264.7, 200 µM
RAW264.7 [13] = assay: Induction of apoptosis in mouse RAW264.7 cells assessed as late apoptotic cells at 200 uM after 16 hrs using annexin V-propidium iodide staining by flow cytometry; assay type: cell-based; conditions: raw264.7, 16 h
Method in brief: (§2)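 RAW264.7 cells kept 16 h with or without compound in DMSO. Cells stained with annexin V-FITC plus propidium iodide and analysed by flow cytometry. Populations given as percent of all cells counted, with standard deviations.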

RAW264.7 [14] = assay: Induction of apoptosis in mouse RAW264.7 cells assessed as early apoptotic cells at 200 uM after 16 hrs using annexin V-propidium iodide staining by flow cytometry; assay type: cell-based; conditions: raw264.7, 16 h; method in brief: as §2
Salmonella typhimurium [15] = assay: Antimicrobial activity against Salmonella enterica Typhimurium 14028 infected in RAW 264.7 cells assessed as inhibition of inducible nitric oxide synthase expression in infected cells at 200 uM by Immunoblotting relative to untreated control; assay type: functional, organism-based; conditions: Salmonella enterica subsp. enterica serovar Typhimurium
RAW264.7 [16] = assay: Induction of apoptosis in mouse RAW264.7 cells assessed as necrotic cells at 200 uM after 16 hrs using annexin V-propidium iodide staining by flow cytometry; assay type: cell-based; conditions: raw264.7, 16 h; method in brief: as §2
Salmonella typhimurium [17] = assay: Antimicrobial activity against Salmonella enterica Typhimurium 14028 infected in RAW 264.7 cells assessed as growth inhibition at 200 uM treated 4 hr postinfection measured after 16 hrs of postinfection by flow cytometry; assay type: functional, organism-based; conditions: Salmonella enterica subsp. enterica serovar Typhimurium
Salmonella typhimurium [18] = assay: Antimicrobial activity against Salmonella enterica Typhimurium 14028 infected in RAW 264.7 cells assessed as decrease in TNF-alpha secretion from infected cells at 200 Um after 16 hrs postinfection by ELISA relative to untreated control; assay type: functional, organism-based; conditions: Salmonella enterica subsp. enterica serovar Typhimurium
Salmonella typhimurium [19] = assay: Bacteriostatic activity against Salmonella enterica Typhimurium 14028 infected in RAW 264.7 cells assessed as decrease in bacterial growth yield at 200 uM after 16 hrs postinfection by flow cytometry; assay type: functional, organism-based; conditions: Salmonella enterica subsp. enterica serovar Typhimurium
Salmonella typhimurium [20] = assay: Antimicrobial activity against Salmonella enterica Typhimurium 14028 infected in RAW 264.7 cells assessed as delayed degradation of IkappaB-alpha in infected cells at 200 uM after 20 mins postinfection by Immunoblotting relative to untreated control; assay type: functional, organism-based; conditions: Salmonella enterica subsp. enterica serovar Typhimurium
Salmonella typhimurium [21] = assay: Antimicrobial activity against Salmonella enterica Typhimurium 14028 infected in RAW 264.7 cells assessed as decrease in bacterial growth yield at 200 uM after 16 hrs postinfection by flow cytometry in presence of 10 ug/ml of intracellular replication inhibitor tetracycline; assay type: functional, organism-based; conditions: Salmonella enterica subsp. enterica serovar Typhimurium
Salmonella typhimurium [22] = assay: Antimicrobial activity against Salmonella enterica Typhimurium 14028 infected in RAW 264.7 cells assessed as delayed degradation of IkappaB-alpha in infected cells at 200 uM after 40 mins postinfection by Immunoblotting relative to untreated control; assay type: functional, organism-based; conditions: Salmonella enterica subsp. enterica serovar Typhimurium
Salmonella typhimurium [23] = assay: Antimicrobial activity against sseF gene-deficient Salmonella enterica Typhimurium 14028 infected in RAW 264.7 cells assessed as growth inhibition at 200 uM after 2 to 16 hrs postinfection by viable counting relative to untreated control
Salmonella typhimurium [24] = assay: Antimicrobial activity against Salmonella enterica Typhimurium 14028 infected in RAW 264.7 cells assessed as decrease in segregation of plasmid at 200 uM; assay type: functional, organism-based; conditions: Salmonella enterica subsp. enterica serovar Typhimurium
Salmonella typhimurium [25] = assay: Antimicrobial activity against sseG gene-deficient Salmonella enterica Typhimurium 14028 infected in RAW 264.7 cells assessed as growth inhibition at 200 uM after 2 to 16 hrs postinfection by flow cytometry relative to untreated control; assay type: functional, Salmonella enterica subsp. enterica serovar Typhimurium
Salmonella typhimurium [26] = assay: Antimicrobial activity against Salmonella enterica Typhimurium 14028 infected in RAW 264.7 cells assessed as growth inhibition at 200 uM treated 3 hr before infection measured after 16 hrs of postinfection by flow cytometry; assay type: functional, organism-based; conditions: Salmonella enterica subsp. enterica serovar Typhimurium
Salmonella typhimurium [27] = assay: Antimicrobial activity against ssaV gene-deficient Salmonella enterica Typhimurium 14028 infected in RAW 264.7 cells assessed as growth inhibition at 200 uM after 2 to 16 hrs postinfection by flow cytometry relative to untreated control; assay type: functional, organism-based; conditions: Salmonella enterica subsp. enterica serovar Typhimurium
Salmonella typhimurium [28] = assay: Antimicrobial activity against sifA gene-deficient Salmonella enterica Typhimurium 14028 infected in RAW 264.7 cells assessed as growth inhibition at 200 uM after 2 to 16 hrs postinfection by flow cytometry relative to untreated control; assay type: functional, organism-based; conditions: Salmonella enterica subsp. enterica serovar Typhimurium

**Q.** What does the source list for `CO/C1=C\C(C)=C\[C@@H](C)[C@@H](O)[C@@H](C)C/C(C)=C/C=C/[C@H](OC)[C@@H]([C@@H](C)[C@@H](O)[C@H](C)[C@@]2(O)C[C@@H](O)[C@H](C)[C@@H](C(C)C)O2)OC1=O` [BAFILOMYCIN A1]?
**A.** Activity (Salmonella typhimurium [1]): Active; Activity (RAW264.7 [2]): 31.5%; Activity (RAW264.7 [3]): 29.2%; Activity (RAW264.7 [4]): 0.4%; Activity (Salmonella typhimurium [5]): Active; Activity (RAW264.7 [6]): Toxic; Activity (RAW264.7 [7]): Toxic; Activity (Salmonella typhimurium [8]): Active

**Q.** How did the Activity (Salmonella typhimurium [9]) turn out when `COc1ccc2[nH]c([S+]([O-])Cc3ncc(C)c(OC)c3C)nc2c1` (stereo not drawn) [OMEPRAZOLE] was run?
**A.** Active

**Q.** What about the Activity (Salmonella typhimurium [10]) of the same compound?
**A.** inactive

**Q.** And the Activity (Salmonella typhimurium [11])?
**A.** Active

**Q.** What about the Activity (RAW264.7 [12]) of the same compound?
**A.** Non-toxic

**Q.** And the Activity (RAW264.7 [13])?
**A.** 15.8%

**Q.** And the Activity (RAW264.7 [14])?
**A.** 25.3%

**Q.** And the Activity (Salmonella typhimurium [15])?
**A.** inactive

**Q.** What about the Activity (RAW264.7 [16]) of the same compound?
**A.** 0.1%

**Q.** What about the Activity (Salmonella typhimurium [17]) of the same compound?
**A.** Active

**Q.** What about the Activity (Salmonella typhimurium [18]) of the same compound?
**A.** inactive

**Q.** What about the Activity (Salmonella typhimurium [19]) of the same compound?
**A.** Active

**Q.** And the Activity (Salmonella typhimurium [20])?
**A.** inactive

**Q.** And the Activity (Salmonella typhimurium [21])?
**A.** inactive

**Q.** What about the Activity (Salmonella typhimurium [22]) of the same compound?
**A.** inactive

**Q.** What about the “fold change (FC)” value (Salmonella typhimurium [23]) of the same compound?
**A.** 2

**Q.** And the Activity (Salmonella typhimurium [24])?
**A.** Active

**Q.** And the “fold change (FC)” value (Salmonella typhimurium [25])?
**A.** 2

**Q.** What about the Activity (Salmonella typhimurium [26]) of the same compound?
**A.** Active

**Q.** What about the Activity (Salmonella typhimurium [27]) of the same compound?
**A.** inactive

**Q.** And the Activity (Salmonella typhimurium [28])?
**A.** inactive

Reference: ChEMBL document CHEMBL1649444, “Omeprazole antagonizes virulence and inflammation in Salmonella enterica-infected RAW264.7 cells” (Antimicrob Agents Chemother, 2009)
